Assay results reported in ChEMBL document CHEMBL1128502, “Aziridine analogs of [[trans-(epoxysuccinyl)-L-leucyl]amino]-4-guanidinobutane (E-64) as inhibitors of cysteine proteases” (J Med Chem, 1995).

Columns and labels:
[1] = molecular target: Procathepsin L (Homo sapiens) (UniProt P07711); experiment: Second order rate constant for the inactivation of cathepsin L at pH 6.5 was reported
Outline: (§1)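 Inactivation of cysteine protease was followed at 25 °C in 50 mM buffer with 0.2 M NaCl, 5 mM EDTA, 1 mM DTT and 10% acetonitrile. Buffers were citrate for pH 3.0–5.7, phosphate for pH 5.7–7.9 and borate for pH 7.9–9.0. The second-order constant kinac/Ki was obtained by the Tian and Tsou method.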

Papain (Carica papaya) [2] = molecular target: T1, Papain (Carica papaya) (UniProt P00784); experiment: Second order rate constant for the inactivation of papain at pH 6.5 was reported; No time dependent inhibition observed; outline: as §1
T1 sequence (whole entry): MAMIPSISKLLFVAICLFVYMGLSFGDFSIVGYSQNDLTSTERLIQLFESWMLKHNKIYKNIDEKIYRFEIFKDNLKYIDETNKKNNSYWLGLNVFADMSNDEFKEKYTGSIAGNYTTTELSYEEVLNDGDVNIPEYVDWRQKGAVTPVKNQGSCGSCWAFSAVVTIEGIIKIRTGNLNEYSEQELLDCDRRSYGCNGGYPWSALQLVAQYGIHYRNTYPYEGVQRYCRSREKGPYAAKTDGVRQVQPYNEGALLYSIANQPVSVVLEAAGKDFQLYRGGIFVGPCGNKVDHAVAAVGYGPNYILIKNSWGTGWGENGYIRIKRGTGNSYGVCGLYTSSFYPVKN

[3] = molecular target: Cathepsin B (Rattus norvegicus) (UniProt P00787); experiment: Second order rate constant for the inactivation of cathepsin B at pH 6.0 was reported
[4] = molecular target: Cathepsin B (Rattus norvegicus) (UniProt P00787); experiment: Second order rate constant for the inactivation of cathepsin B at pH 6.0 was reported; No time dependent inhibition observed; outline: as §1
[5] = molecular target: Procathepsin L (Homo sapiens) (UniProt P07711); experiment: Second order rate constant for the inactivation of cathepsin L at pH 5.5 was reported; outline: as §1
Papain (Carica papaya) [6] = molecular target: T1, Papain (Carica papaya); experiment: Second order rate constant for the inactivation of papain at pH 6.5 was reported; outline: as §1

Procathepsin L (Homo sapiens), sequence (P07711 114-333 limits assumed): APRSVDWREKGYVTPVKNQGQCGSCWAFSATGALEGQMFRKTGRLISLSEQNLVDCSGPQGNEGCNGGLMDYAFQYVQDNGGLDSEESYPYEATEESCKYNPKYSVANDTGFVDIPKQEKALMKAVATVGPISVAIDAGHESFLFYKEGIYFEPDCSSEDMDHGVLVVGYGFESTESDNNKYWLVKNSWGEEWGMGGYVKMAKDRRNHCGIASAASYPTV
Cathepsin B (Rattus norvegicus), sequence (P00787 80-333 limits assumed): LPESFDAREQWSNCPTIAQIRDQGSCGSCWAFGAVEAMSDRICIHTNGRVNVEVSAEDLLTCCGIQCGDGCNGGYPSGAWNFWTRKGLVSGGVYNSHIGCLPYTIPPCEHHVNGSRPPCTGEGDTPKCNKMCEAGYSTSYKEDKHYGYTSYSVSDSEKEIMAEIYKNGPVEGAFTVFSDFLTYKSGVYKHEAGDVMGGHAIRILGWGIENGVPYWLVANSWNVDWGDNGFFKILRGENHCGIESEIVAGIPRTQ

| Compound | K inact/Ki [1] [M⁻¹ s⁻¹] | K inact/Ki (Papain (Carica papaya) [2]) | K inact/Ki [3] [M⁻¹ s⁻¹] | K inact/Ki [4] | K inact/Ki [5] [M⁻¹ s⁻¹] | K inact/Ki (Papain (Carica papaya) [6]) [M⁻¹ s⁻¹] |
| --- | --- | --- | --- | --- | --- | --- |
| CC(C)CNC(=O)[C@@H]1N[C@H]1C(=O)N[C@@H](CC(C)C)C(=O)N1CCC[C@H]1C(=O)O | 50 | No inhibition | 13 | – | – | – |
| CC(C)CNC(=O)[C@@H]1N[C@@H]1C(=O)N[C@@H](CC(C)C)C(=O)N1CCC[C@H]1C(=O)O | – | – | – | No inhibition | 6.7 | 1.8 |
| CC(C)CNC(=O)[C@H]1N[C@H]1C(=O)O | – | – | – | – | – | 9.4 |
